Source: ChEMBL document CHEMBL2150885, “Dual anticoagulant/antiplatelet persulfated small molecules” (Eur J Med Chem, 2011)
Active and inactive are the calls of the source. No cut-off for these calls is given here.

Experiments:
Mus musculus = species: Mus musculus; test: Acute hepatic toxicity in CD1 mouse; assay type: organism-based; settings: in vivo
[1] = Cytotoxicity against human A375-C5 cells at 1.5 x 10^-4 after 48 hrs; assay type: cell-based; settings: a375-c5, 48 h
Plasma [2] = test: Anticoagulant activity in human plasma assessed as effect on APC level using CBS 42.46 as synthetic substrate at 1 x 10^-3 M; assay type: functional
In short: (§1)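 Compound in saline added to citrated human plasma. Protein C activated by a snake venom-derived activator; enzyme formed quantified by amidolytic activity on chromogenic substrate CBS 42.46. Calibration curve linear 3–150%; normal and pathological control plasmas verify accuracy. Compounds at 1 × 10⁻³ M.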

Platelet [3] = test: Antiplatelet activity against arachidonic acid-induced platelet aggregation in human blood at 6.25 x 10^-4 M measured for 6 mins by multiplate electrical impedance aggregometry; assay type: functional, cell-based
In short: (§2)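 Hirudin-anticoagulated (final […]) healthy-donor whole blood, used within 0.5–1 h. Compound in saline to final 6.25 × 10⁻⁴ M; saline control, acetylsalicylic acid 6.25 × 10⁻⁴ M reference. Blood mixed with saline at 37 °C for 180 s, then agonist at final TRAP-6 […], arachidonic acid 0.5 mM or ADP […]. Impedance recorded 6 min; AUC from mean of two curves, accepted if within 20%.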

Platelet [4] = test: Antiplatelet activity against adenosine diphosphate-induced platelet aggregation in human blood at 6.25 x 10^-4 M measured for 6 mins by multiplate electrical impedance aggregometry; assay type: functional, cell-based; in short: as §2
Platelet [5] = test: Antiplatelet activity against thrombin receptor-activating peptide-6-induced platelet aggregation in human blood at 6.25 x 10^-4 M measured for 6 mins by multiplate electrical impedance aggregometry; assay type: functional, cell-based; in short: as §2
Plasma [6] = test: Anticoagulant activity in human plasma assessed as effect on prothrombin level by PT clotting time with factor II deficient plasma
Plasma [7] = test: Anticoagulant activity in human plasma assessed as effect on APC level using CBS 42.46 as synthetic substrate; assay type: functional, cell-free; in short: as §1
MCF7 = test: Cytotoxicity against human ER-positive MCF7 cells at 1.5 x 10^-4 after 48 hrs; assay type: cell-based; settings: mcf7, 48 h
Plasma [8] = test: Anticoagulant activity in human plasma assessed as effect on prothrombin level by PT clotting time with factor II deficient plasma at 1 x 10^-3 M
NCI-H460 = test: Cytotoxicity against human NCI-H460 cells at 1.5 x 10^-4 after 48 hrs; assay type: cell-based; settings: nci-h460, 48 h
[9] = Antiplatelet activity against collagen-ADP-activated platelet in human blood assessed as closure time at 6.25 x 10^-4 M; assay type: functional
In short: (§3)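 Healthy-donor whole blood collected into hirudin (final […]), analysed within 0.5–1 h. Closure time measured in a PFA-100 under high shear through an aperture, platelets activated by a collagen-coated membrane with ADP or epinephrine.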

Blood [10] = test: Anticoagulant activity in human whole blood assessed as clotting time at 3.12 x 10'4 M by thromboelastography assay; assay type: functional
In short: (§4)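 Citrated whole blood (citrate:blood 1:9) from healthy donors. Compound in saline diluted 1:16 into blood to final 3.12 × 10⁻⁴ or 6.25 × 10⁻⁴ M; saline control. Thromboelastography with intrinsic activator (InTEM); R clotting time and K clot formation time in s. Mean of three independent experiments in duplicate.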

[11] = Metabolic stability of the compound in human plasma assessed as compound remaining after 3 hrs by IP-RP-HPLC analysis; assay type: ADME, cell-free; settings: read-out: Stability
In short: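 Compound at 25 mM final in human plasma diluted 1:1 with PBS pH 7.4, shaken at 37 °C; sampled at 0 and 180 min, three independent samples. TBA buffer (pH 8) added for ion-pairing, quenched with 4× cold acetonitrile, centrifuged, filtered, dried, redissolved in mobile phase. Quantified by ion-pairing RP-HPLC on C-18, phosphate/TBA buffer:acetonitrile 55:45, 1.0 mL/min.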

[12] = target: Coagulation factor X (Homo sapiens) (UniProt P00742); test: Inhibition of human factor 10a using CH3SO2-D-Leu-Gly-Arg-pNA, AcOH as substrate at 1 x 10^-3 M by chromogenic substrate hydrolysis assay
Sequence of Coagulation factor X (Homo sapiens) (P00742 41-179 limits assumed): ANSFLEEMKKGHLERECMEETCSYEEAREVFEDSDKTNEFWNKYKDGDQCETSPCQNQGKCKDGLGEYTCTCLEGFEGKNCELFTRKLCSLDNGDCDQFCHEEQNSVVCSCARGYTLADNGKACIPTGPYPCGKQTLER
Sequence of Coagulation factor X (Homo sapiens) (P00742 235-488 limits assumed): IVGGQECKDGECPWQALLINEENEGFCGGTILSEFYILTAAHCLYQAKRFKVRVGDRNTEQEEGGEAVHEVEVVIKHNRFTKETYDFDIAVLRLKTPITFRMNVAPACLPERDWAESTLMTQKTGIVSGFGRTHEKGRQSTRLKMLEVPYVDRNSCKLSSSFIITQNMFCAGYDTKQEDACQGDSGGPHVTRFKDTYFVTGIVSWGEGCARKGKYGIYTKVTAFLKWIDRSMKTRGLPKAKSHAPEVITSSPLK
In short: (§5)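 Chromogenic hydrolysis in 50 mM Tris/HCl pH 8.3, 227 mM NaCl, 0.1% BSA, with and without bovine antithrombin III (1 U/mL final). Human factor Xa 0.5 U/mL with CBS 31.39 […], or human thrombin 0.06 U/mL with Chromozym TH […]. Absorbance at 405 nm, enzyme-free blank subtracted; initial slope vs water control gives % inhibition. Compounds at 1 × 10⁻³ M; n = 6.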

Plasma [13] = test: Anticoagulant activity in human plasma assessed as concentration required to double activated partial thromboplastin time; assay type: functional
In short: (§6)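 Pooled citrated human plasma; compounds in water (10% DMSO for some), final 5 × 10⁻³ to 0.05 × 10⁻³ M; heparin 0.1–10 UI/mL as reference. APTT, PT and TT measured on a coagulometer with commercial kits, clotting time in s. Duplicates repeated on three days (n = 6). Concentration doubling clotting time obtained by linear regression of each concentration-response curve.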

Blood [14] = test: Anticoagulant activity in human whole blood assessed as clotting formation time at 3.12 x 10'4 M by InTEM-TEG assay; assay type: functional; in short: as §4
Plasma [15] = test: Anticoagulant activity in human plasma assessed as concentration required to double prothrombin time; assay type: functional; in short: as §6
[16] = Antiplatelet activity against collagen-epinephrine-activated platelet in human blood assessed as closure time at 6.25 x 10^-4 M; assay type: functional; in short: as §3
Plasma [17] = test: Anticoagulant activity in human plasma assessed as concentration required to double thrombin time; assay type: functional; in short: as §6
[18] = target: Prothrombin (Homo sapiens) (UniProt P00734); test: Inhibition of human thrombin using Tosyl-Gly-Pro-Arg-p-nitroaniline as substrate at 1 x 10^-3 M by chromogenic substrate hydrolysis assay; in short: as §5
[19] = target: Antithrombin-III (Bos taurus) (UniProt P41361); test: Inhibition of bovine antithrombin-3 at 1 x 10^-3 M
Sequence of Antithrombin-III (Bos taurus) (P41361 whole entry): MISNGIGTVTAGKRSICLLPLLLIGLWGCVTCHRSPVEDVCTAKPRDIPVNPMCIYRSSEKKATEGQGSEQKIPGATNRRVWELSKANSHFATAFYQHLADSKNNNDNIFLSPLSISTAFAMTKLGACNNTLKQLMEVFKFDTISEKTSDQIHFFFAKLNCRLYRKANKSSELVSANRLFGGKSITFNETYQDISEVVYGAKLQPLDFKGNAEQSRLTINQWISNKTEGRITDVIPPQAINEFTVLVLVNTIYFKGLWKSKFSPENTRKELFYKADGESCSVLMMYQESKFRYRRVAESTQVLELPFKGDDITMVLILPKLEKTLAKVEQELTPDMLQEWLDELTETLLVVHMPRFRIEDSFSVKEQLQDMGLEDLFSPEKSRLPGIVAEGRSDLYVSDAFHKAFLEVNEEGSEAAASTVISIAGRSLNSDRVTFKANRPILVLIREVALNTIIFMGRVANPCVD

C[C@@H]1O[C@@H](OC[C@H]2O[C@@H](Oc3c(-c4ccc(OS(=O)(=O)[O-])c(OS(=O)(=O)[O-])c4)oc4cc(OS(=O)(=O)[O-])cc(OS(=O)(=O)[O-])c4c3=O)[C@H](OS(=O)(=O)[O-])[C@@H](OS(=O)(=O)[O-])[C@@H]2OS(=O)(=O)[O-])[C@H](OS(=O)(=O)[O-])[C@H](OS(=O)(=O)[O-])[C@H]1OS(=O)(=O)[O-].[Na+].[Na+].[Na+].[Na+].[Na+].[Na+].[Na+].[Na+].[Na+].[Na+]
Activity (Mus musculus): Non-toxic | Activity [1]: Non-toxic | Activity (Plasma [2]): 28.5% | AUC (Platelet [3]): 215 AU.min | AUC (Platelet [4]): 230 AU.min | AUC (Platelet [5]): 950 AU.min | Activity (Plasma [6]): Dose-dependent effect | Activity (Plasma [7]): Dose-dependent effect | Activity (MCF7): Non-toxic | Activity (Plasma [8]): 9% | Activity (NCI-H460): Non-toxic

O=S(=O)([O-])OC[C@H]1O[C@@H](Oc2cc(/C=C/c3ccc(OS(=O)(=O)[O-])cc3)cc(OS(=O)(=O)[O-])c2)[C@H](OS(=O)(=O)[O-])[C@@H](OS(=O)(=O)[O-])[C@@H]1OS(=O)(=O)[O-].[Na+].[Na+].[Na+].[Na+].[Na+].[Na+]
Time [9]: 212 s | Activity [1]: Non-toxic | Activity (Plasma [2]): 50.5% | AUC (Platelet [3]): 400 AU.min | AUC (Platelet [4]): 173 AU.min | Time (Blood [10]): 447 s | AUC (Platelet [5]): 1020 AU.min | remaining at 3 h [11]: 95% | inhibition [12]: inactive | Activity (Plasma [6]): Dose-dependent effect | Activity (Plasma [7]): Dose-dependent effect | 2aPTT (Plasma [13]): 0.146 mM | Activity (Plasma [13]): Dose-dependent effect | Activity (MCF7): Non-toxic | Time (Blood [14]): 136 s | 2PT (Plasma [15]): 1.77 mM | Activity (Plasma [15]): Dose-dependent effect | Time [16]: 273 s | Activity (Plasma [8]): 12% | Activity (NCI-H460): Non-toxic | Activity (Plasma [17]): Dose-dependent effect | Activity (Plasma [17]; record 2): 1.95 mM | inhibition [18]: inactive | inhibition [19]: inactive
